Data from ChEMBL document CHEMBL1134956, “Relating the structure, activity, and physical properties of ultrashort-acting benzodiazepine receptor agonists” (Bioorg Med Chem Lett, 2002).
Values after ≈ are worked out from the molar mass of the structure shown.

Tests used:
[1] = Selectivity by the ratio of binding affinity of acid to the binding affinity of its ester
[2] = Binding affinity against rat benzodiazepine (BZD) receptor
Rattus norvegicus [3] = assay: Compound was tested for its initial (rat) loss-of-righting reflex LORR recovery time at a dose of 25 mg/kg; type: functional, organism-based; parameters: dose 25 mg/kg; unit not given here
In short: (§1)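 Rat loss-of-righting-reflex test, after the method of ref 14. The compound is given as a bolus injection in 50% PEG/25% EtOH/25% saline. Initial and total recovery times are recorded in min.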

Rattus norvegicus [4] = assay: Compound was tested for its total (rat) loss-of-righting reflex LORR recovery time at a dose of 25 mg/kg; type: functional, organism-based; parameters: dose 25 mg/kg; unit not given here; in short: as §1
[5] = Aqueous solubility at pH 3 was determined; type: physicochemical
In short: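 Solubility of a saturated sample at pH 3, read by visual inspection or UV assay. The pH 3 value was cross-checked against solubility at other pH values and spectrophotometric pKa values.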

Rattus norvegicus [6] = assay: Compound was tested for its total (rat) loss-of-righting reflex LORR recovery time at a dose of 30 mg/kg; type: functional, organism-based; parameters: dose 30 mg/kg
Rattus norvegicus [7] = assay: Compound was tested for its initial (rat) loss-of-righting reflex LORR recovery time at a dose of 30 mg/kg; type: functional, organism-based; parameters: dose 30 mg/kg; in short: as §1
Rattus norvegicus [8] = assay: Compound was tested for its initial (rat) loss-of-righting reflex LORR recovery time at a dose of 50 mg/kg; type: functional, organism-based; parameters: dose 50 mg/kg; in short: as §1
Rattus norvegicus [9] = assay: Compound was tested for its total (rat) loss-of-righting reflex LORR recovery time at a dose of 50 mg/kg; type: functional, organism-based; parameters: dose 50 mg/kg; in short: as §1

COC(=O)CC[C@@H]1N=C(c2ccccc2F)c2cc(Cl)ccc2-n2cc(C)nc21
Selectivity [1]: 156
Ki [2]: 7 nM
Recovery time (Rattus norvegicus [3]): 6
Recovery time (Rattus norvegicus [4]): 21

COC(=O)CC[C@H]1N=C(c2ccccc2F)c2cc(Cl)ccc2-n2c1cnc2C
Selectivity [1]: 28
Ki [2]: 3570 nM

COC(=O)CC[C@@H]1N=C(c2ccccn2)c2cc(Cl)ccc2-n2c(C)cnc21
Selectivity [1]: 147
Ki [2]: 98 nM
Recovery time (Rattus norvegicus [3]): 9
Recovery time (Rattus norvegicus [4]): 11
solubility [5]: 13000 µg/mL (≈ 32.9 mM)

Cc1ncc2n1-c1ccc(Cl)cc1C(c1ccccc1F)=NC2 [MIDAZOLAM]
Ki [2]: 2 nM
solubility [5]: ≥ 8000 µg/mL
Recovery time (Rattus norvegicus [6]): 121 mg/kg
Recovery time (Rattus norvegicus [7]): 23 mg/kg

COC(=O)CC[C@@H]1N=C(c2ccccc2F)c2cc(Cl)ccc2N=C1NCc1ccccc1
Ki [2]: 875 nM

COC(=O)CC[C@@H]1N=C(c2ccccc2F)c2cc(Cl)ccc2N=C1NCCO
Ki [2]: 303 nM

COC(=O)CC[C@@H]1N=C(c2ccccc2F)c2cc(Cl)ccc2N=C1NCc1ccncc1
Ki [2]: 1230 nM

COC(=O)CC[C@@H]1N=C(c2ccccc2F)c2cc(Cl)ccc2-n2c(C)cnc21
Selectivity [1]: 74
Ki [2]: 8 nM
Recovery time (Rattus norvegicus [3]): 23
Recovery time (Rattus norvegicus [4]): 33
solubility [5]: < 1000 µg/mL

COC(=O)CC[C@@H]1N=C(c2ccccc2F)c2cc(Cl)ccc2N=C1NCCc1c[nH]cn1
Ki [2]: 208 nM

COC(=O)CC[C@@H]1N=C(c2ccccn2)c2cc(Cl)ccc2-n2cc(C)nc21
Selectivity [1]: 156
Ki [2]: 60 nM
Recovery time (Rattus norvegicus [3]): 13
Recovery time (Rattus norvegicus [4]): 15
solubility [5]: 2000 µg/mL (≈ 5.07 mM)

CNC1=Nc2ccc(Cl)cc2C(c2ccccc2)=[N+]([O-])C1 [CHLORDIAZEPOXIDE]
Ki [2]: 438 nM

CCNC1=Nc2ccc(Cl)cc2C(c2ccccc2F)=N[C@H]1CCC(=O)OC
Ki [2]: 146 nM

COC(=O)CC[C@@H]1N=C(c2ccccn2)c2cc(Cl)ccc2-n2ccnc21
Selectivity [1]: 176
Ki [2]: 79 nM
Recovery time (Rattus norvegicus [3]): 7
Recovery time (Rattus norvegicus [4]): 10

COC(=O)CC[C@@H]1N=C(c2ccccc2F)c2cc(Cl)ccc2N=C1NCCc1ccncc1
Ki [2]: 792 nM

COC(=O)CC[C@@H]1N=C(c2ccccn2)c2cc(Cl)ccc2NC1=O
Selectivity [1]: 46
Recovery time (Rattus norvegicus [8]): 9 mg/kg
Ki [2]: 139 nM
solubility [5]: 1000 µg/mL (≈ 2.79 mM)
Recovery time (Rattus norvegicus [9]): 16 mg/kg

COC(=O)CC[C@@H]1N=C(c2ccccc2F)c2cc(Cl)ccc2-n2ccnc21
Selectivity [1]: 64
Ki [2]: 7 nM
Recovery time (Rattus norvegicus [3]): 17
Recovery time (Rattus norvegicus [4]): 23

COC(=O)CC[C@@H]1N=C(c2ccccc2F)c2cc(Cl)ccc2N=C1NCC(C)C
Ki [2]: 1010 nM

CNC1=Nc2ccc(Cl)cc2C(c2ccccc2F)=N[C@H]1CCC(=O)OC
Selectivity [1]: 156
Ki [2]: 96 nM
Recovery time (Rattus norvegicus [3]): 15
Recovery time (Rattus norvegicus [4]): 22
solubility [5]: 13000 µg/mL (≈ 33.5 mM)

COC(=O)CC[C@@H]1N=C(c2ccccc2F)c2cc(Cl)ccc2-n2c1cnc2C
Selectivity [1]: 226
Ki [2]: 11 nM
Recovery time (Rattus norvegicus [3]): 20
Recovery time (Rattus norvegicus [4]): 24

COC(=O)CC[C@@H]1N=C(c2ccccc2F)c2cc(Cl)ccc2NC1=O
Selectivity [1]: 984
Ki [2]: 7 nM
Recovery time (Rattus norvegicus [3]): 9
Recovery time (Rattus norvegicus [4]): 24
solubility [5]: < 3000 µg/mL

COC(=O)CC[C@@H]1N=C(c2ccccn2)c2cc(Cl)ccc2-n2c1nc(C)c2C
Selectivity [1]: 40
Ki [2]: 130 nM
